INS-1E GSIS act – GLuc luminescence reporter in INS-1E cells, primary screen for activators of glucose-dependent secretion of insulin. INS-1E GLuc reporter insulin secretion, 2-3 h. activation, % at 16.6 µM. 370,000 compounds, 0.61% hits. AID 743287;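 active = lowest replicate activation of at least 40%, so every replicate reaches that level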
CDK5 inh – blocks human CDK5/p35 kinase activity | Recombinant CDK5/p35, ADP-Glo luminescence, 60 min | inhibition, % at 10 µM | 330,000 compounds, 0.01% hits;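 active = highest replicate inhibition of at least 50% and at least 75% of replicates reaching 50%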
GSK3B inh – inhibitors of human GSK3beta kinase; 300,000 compounds, 0.038% hits; GST-GSK3beta kinase, ADP-Glo luminescence, 60 min; active compounds read low; AID 2097; activity score (negative = inhibition), % at 10 µM; P49841;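 active = more than half of replicate wells score below -50%, meaning over 50% inhibition versus plate controls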
Target sequence (P49841 whole entry, looked up): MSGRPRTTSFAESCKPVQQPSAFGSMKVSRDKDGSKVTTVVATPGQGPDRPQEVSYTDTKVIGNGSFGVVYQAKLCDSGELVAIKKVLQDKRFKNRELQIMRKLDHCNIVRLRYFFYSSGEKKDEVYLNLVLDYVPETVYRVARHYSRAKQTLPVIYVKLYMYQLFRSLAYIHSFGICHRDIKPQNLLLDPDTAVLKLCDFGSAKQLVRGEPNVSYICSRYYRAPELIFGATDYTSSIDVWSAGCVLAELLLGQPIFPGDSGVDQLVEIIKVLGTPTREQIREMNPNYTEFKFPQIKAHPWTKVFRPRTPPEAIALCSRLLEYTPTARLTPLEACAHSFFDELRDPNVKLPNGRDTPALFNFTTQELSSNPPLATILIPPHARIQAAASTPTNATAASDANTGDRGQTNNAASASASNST
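Assay system: GST-fused GSK3beta enzyme, cell-free / Medium: Tris pH 7.5 buffer with MgCl2, DTT, BSA, heparin / Also added: peptide substrate plus 25 µM ATP (final) / Compound: 10 µM single point / Timing: kinase reaction with compound 60 min at room temperature / Detection: ADP-Glo luminescence / Benchmarks: DMSO neutral wells and GW8510 at 20 µM as positive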
GSK3 alpha inh – inhibitors of human GSK-3 alpha kinase | P49840 | ADP-Glo luminescence, 60 min | inhibition, % at 10 µM | 320,000 compounds, 0.1% hits | AID 2650;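 active = more than half of replicates show inhibition above 20%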;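 note: GST-tagged GSK-3 alpha with peptide substrate and 25 µM ATP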
Env fusion inh – HIV envelope-mediated fusion inhibition; HeLa-JRFL Env/CEM21 cell fusion, luciferase; inhibition, % at 12.3 µM; 360,000 compounds, 1.1% hits;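 active = mean replicate inhibition score of at least 50 and every replicate individually at or above 50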
STK33 kinase inh – human STK33 kinase inhibition | purified STK33, MBP phosphorylation, ADP-Glo luminescence | Q9BYT3 | AID 2661 | 320,000 compounds, 0.073% hits | inhibition, % at 10 µM;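 active = inhibition at or above 25%, using the most active replicate where run in duplicate; inactive = inhibition below 25%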
A number is an active result; – = inactive; · = no result given; [ ] = another dose, or the depositor's remark. An excerpt weighted towards active compounds, which were near 1.4% of everything screened.

SMILES	INS-1E GSIS act	CDK5 inh	GSK3B inh	GSK3 alpha inh	Env fusion inh	STK33 kinase inh
O=C(c1ccco1)N1CCN(c2ncnc3c2nnn3Cc2ccccc2Cl)CC1	–	–	–	–	·	–
C=CCOc1c(Br)cc(CNc2ccc(NC(=O)C(C)C)c(OC)c2)cc1OC	–	–	–	–	89.7	–
C[C@@H]1CCCCO[C@@H](CN(C)Cc2ccc3c(c2)OCO3)[C@H](C)CN([C@H](C)CO)C(=O)c2cc(NS(C)(=O)=O)ccc2O1	–	·	·	·	–	·
O=C(Nc1c(C(=O)O)oc2ccc(Br)cc12)c1ccccc1	·	–	–	75	·	–
CC(C)CC#Cc1ccc2c(c1)O[C@@H](CN(C)C(=O)CC1CC1)[C@H](C)CN([C@H](C)CO)S2(=O)=O	–	·	·	·	–	·
OC(CNCCc1ccc(C(F)(F)F)cc1)COc1ccc2ccccc2c1 (configuration not stated)	–	–	–	–	–	–
CCOC(=O)[C@@H]1[C@H]2COc3ccc(Br)cc3[C@@H]2N2C(=O)N(c3ccc(F)cc3)C(=O)[C@@]12C	–	–	·	–	100	–
CO[C@H]1CN(C)C(=O)c2ccc(NC(=O)c3cc(C)on3)cc2OC[C@@H](C)N(C)C[C@@H]1C	–	·	·	·	–	·
Cn1cnc(S(=O)(=O)N[C@H]2CC[C@@H](CC(=O)N3CCN(c4ccccc4)CC3)O[C@@H]2CO)c1	–	·	·	·	–	·
c1ccc(-c2ccc3c(c2)c2c4n3CCN=C4CCC2)cc1	·	–	–	·	60	–
C[C@@H]1CN([C@H](C)CO)C(=O)c2cc(NC(=O)NC3CCCCC3)ccc2O[C@@H]1CN(C)C(=O)Nc1ccc2c(c1)OCO2	–	·	·	·	–	·
C[C@H](c1ccccc1)N1C[C@@H](COCc2ccccc2)Oc2cccc(N3CCCCC3)c2S1(=O)=O	–	·	·	·	59	·
COc1cccc(S(=O)(=O)Nc2ccc3c(c2)[C@H]2C[C@H](CC(=O)NCc4ccc(Cl)cc4)O[C@@H](CO)[C@H]2O3)c1	–	·	·	·	57[16.7 µM]	·
CC(C)NC(=O)Nc1ccc2c(c1)CC(=O)N(C)C[C@@H](C)[C@@H](CN(C)C)O2	–	·	·	·	·	·
COc1ccc(NC(=O)[C@@H]2CCCN2C(=O)c2cccs2)cc1S(=O)(=O)N1CCCCC1	–	–	·	–	·	–
COc1ccccc1C#Cc1ccc([C@H]2[C@H](C#N)N(C(=O)C3CCCC3)[C@H]2CO)cc1	–	·	·	·	74.3[16.7 µM]	·
CCCCCCCCN1C(=O)[C@H](CC(=O)NCc2ccc(OC)c(OC)c2)C[C@@]2(C(=O)OC)CC(C)(C)CC=C12	–	·	·	·	–	·
O=C(O)CCC1c2cc3c4cc2OC2Oc5cc6c(cc51)C(CCC(=O)O)c1cc5c7cc1OC(O6)c1cc6cc(c1)Oc1cc(cc(C(=O)O)c1)Oc1cc8cc(c1)C(Oc1cc(c(cc1C5CCC(=O)O)C3CCC(=O)O)OC(O4)c1cc(cc(c1)Oc1cc(cc(C(=O)O)c1)O8)Oc1cc(cc(C(=O)O)c1)Oc1cc(cc2c1)Oc1cc(cc(C(=O)O)c1)O6)O7 (configuration not stated)	·	·	–	–	·	30.0
Cc1cc(C(=O)Nc2cccc3c2O[C@H](CN(C)C(=O)NC(C)C)[C@@H](C)CN([C@H](C)CO)C3=O)n(C)n1	–	·	·	·	·	·
CN(C)CCCN(C(=O)c1cc2cc([N+](=O)[O-])ccc2s1)c1nc2cc3c(cc2s1)OCCO3	–	–	–	–	87	–
CC1CCCN(CCCNC(=O)c2ccc(NC(=O)C3=CSCCO3)cc2)C1 (configuration not stated)	–	–	–	–	–	–
CNc1cc(-c2ccc(OC)c(OC)c2)ncn1	–	·	·	·	–	·
C[C@H]1CCCCO[C@H](CN(C)C(=O)Nc2cccc3ccccc23)[C@@H](C)CN([C@@H](C)CO)C(=O)c2cc(NS(=O)(=O)c3ccc(F)cc3)ccc2O1	–	·	·	·	87.2[16.7 µM]	·
C[C@@H]1CN([C@@H](C)CO)C(=O)c2cc(-c3cccnc3)cnc2O[C@@H]1CN(C)C(=O)c1cccc(F)c1	–	·	·	·	–	·
C[C@@H]1CN([C@@H](C)CO)C(=O)c2cc(-c3cncnc3)cnc2O[C@@H]1CN(C)Cc1ccccc1	–	·	·	·	·	·
SMILES	INS-1E GSIS act	CDK5 inh	GSK3B inh	GSK3 alpha inh	Env fusion inh	STK33 kinase inh
O=C(Nc1ccc(CN2CCS(=O)(=O)CC2)cc1)c1ccc(C(F)(F)F)cc1	·	–	–	–	76	–
CN(C)c1ccc2c(c1)[C@H]1C[C@H](CC(=O)N3CCCCC3)O[C@H](CO)[C@H]1O2	–	·	·	·	·	·
Cc1ccc(S(=O)(=O)N2C[C@@H]3[C@H]4CC[C@H](C4)[C@@H]3[C@@H](C)[C@@H]2c2cn(Cc3ccccc3)c3ncccc23)cc1	–	–	·	·	–	·
COc1cc(/C=C(\C#N)C(=O)N2CCOCC2)ccc1OCc1ccccc1	–	–	–	–	–	–
O=C(Nc1ccc(OCC(=O)N2CCOCC2)cc1)c1cncc(Br)c1	–	–	–	–	57	–
COc1ccc2c3c(n(C)c2c1)[C@H](CO)N(C(=O)C1CC1)CC31CCN(Cc2cccc(F)c2)CC1	–	·	·	·	·	·
CCCCCCCC[n+]1cccc2c3ccccc3ccc21	–	–	–	–	84	–
C[C@@H]1CN([C@H](C)CO)C(=O)c2cc(NC(=O)Nc3cccc4ccccc34)ccc2O[C@@H](C)CCCCO[C@@H]1CN(C)CC1CCCCC1	–	·	·	·	–	·
COc1ccc(Nc2c(CCc3ccccc3)nc3nc(C)cc(C)n23)cc1	–	·	·	·	85.5	·
Nc1ncn([C@H]2C[C@H](O)[C@@H](CO)O2)c(=O)n1	·	–	–	–	69	–
CCC(=O)N(C)C[C@@H]1Oc2cc(C#CCN(C)C)ccc2S(=O)(=O)N([C@@H](C)CO)C[C@@H]1C	–	·	·	·	–	·
Cc1ccc(Nc2nc(N)c([N+](=O)[O-])c(N3CCCC(C)C3)n2)cc1C (configuration not stated)	60	–	–	–	·	–
COc1ccc2nc(C)cc(Sc3nc4ccccc4s3)c2c1	–	–	–	–	58.1	–
Cc1noc(C)c1S(=O)(=O)Nc1ccc2c(c1)C(=O)N([C@@H](C)CO)C[C@H](C)[C@@H](CN(C)C(=O)Nc1ccc(C(F)(F)F)cc1)OCCCC[C@H](C)O2	–	·	·	·	57.2[16.7 µM]	·
C=CCn1c(O)c(N=NC(=O)CNC(=O)c2ccco2)c2ccccc21	42	–	–	–	–	–
O=C(c1ccccn1)N1C[C@H]2[C@@H](c3ccccc31)[C@@H](CO)N2CC1CCCC1	–	·	·	·	·	·
CCCOc1ccc(/C=N/Nc2cc(N3CCOCC3)ncn2)c(O)c1	–	–	–	–	67.3	–
COc1cc2c(cc1OC)C(Nc1ccccc1)=NC(C)(C)C2	56.8	–	–	·	–	·
O=C(CCCSc1nc2ccccc2[nH]1)N1CCN(c2ccccc2)CC1	·	–	–	–	–	–
NC(=O)CSc1nc2ccccc2c(=O)n1Cc1ccco1	·	–	–	–	·	–
CCCc1sc(N/N=C/c2ccccn2)nc1-c1ccc(F)cc1	·	–	–	–	·	–

Source: PubChem (Broad Institute)
